Screening data from PubChem.
Rows were chosen to be rich in hits. Some 2.6% of all compounds tested hit in one or more screens of this group.
SR-BI DiI-HDL act: SR-BI HDL lipid transfer activation. CHO ldlA[mSR-BI] cells, DiI-HDL uptake fluorescence, 3 h; 100 = double the neutral-control signal. activation, % at 12.5 µM. hit rate 0.096% among 320,000;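 active = mean replicate activation of at least 60% and every replicate at or above 60%; inconclusive = mean or all-replicate condition met, but not both; inactive = mean below 60% and not all replicates reaching 60%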;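 note: 0% = median plate neutral-control signal and 100% = twice that signal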
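Test system: SR-BI-overexpressing, LDLR-lacking CHO cells; Also added: labelled HDL, 10 µg/mL; Measured by: bottom-read cell fluorescence after medium removal, ex 550/em 595 nm; Timing: 3 h uptake period with compound, 37 °C; Buffer or medium: F12, 0.5% BSA, 25 mM HEPES; Doses: single compound concentration, delivered by pin transfer.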
dFosB act: mouse delta FosB homodimer activation | P13346 | purified delta FosB, TAMRA-CDK5 oligo fluorescence polarization; percent of positive-control signal above neutral wells | activation, % at 25 µM | hit rate 0.99% among 340,000 | AID 493131;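 active = mean activation above about 17%, with every replicate also reaching it, limit read from the data, passing the limit was not always enough; inconclusive = only one of the two conditions met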
Target sequence (P13346 whole entry, looked up): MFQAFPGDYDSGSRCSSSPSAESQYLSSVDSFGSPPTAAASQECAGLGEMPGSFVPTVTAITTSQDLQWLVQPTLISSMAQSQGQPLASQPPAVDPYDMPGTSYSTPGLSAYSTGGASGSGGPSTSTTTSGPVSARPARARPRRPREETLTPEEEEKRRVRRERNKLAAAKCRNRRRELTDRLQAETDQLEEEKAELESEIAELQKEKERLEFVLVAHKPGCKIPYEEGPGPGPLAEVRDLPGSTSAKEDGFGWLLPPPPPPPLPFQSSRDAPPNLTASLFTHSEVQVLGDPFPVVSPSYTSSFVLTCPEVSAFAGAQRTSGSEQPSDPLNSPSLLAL
XiGFP reactiv: reactivates the inactive X chromosome in mouse fibroblasts | XiGFP mouse fibroblasts, % GFP-positive cells imaging, 3 d; cells co-treated with 5-aza-dC sensitizer; scaled so ellipticine positive control = 100% | activation, % at 7.58 µM | hit rate 0.055% among 360,000 | AID 743238;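 active = mean normalized replicate activation at least 10% and every replicate at or above 10%; inconclusive = only one of the two criteria met; inactive = mean below 10% and not all replicates reach 10%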;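 note: 0% = median of on-plate neutral control wells and 100% = ellipticine 6 µM median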
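System: XiGFP fibroblasts, SV40-immortalized. Medium: DMEM plus 5-aza-dC sensitizer. Doses: single point. Timing: 3 d treatment, 15 min room-temperature fixation. Control set: ellipticine 6 µM.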
SR-BI HDL uptake: inhibitors of mouse SR-BI mediated HDL lipid uptake; inhibition, % at 12.5 µM; hit rate 0.96% among 320,000; ldlA[mSR-BI] CHO cells, DiI-HDL uptake fluorescence, 3 h; AID 488896;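 active = mean replicate inhibition of at least 70% and a set share of replicates each scoring 70 or more; inconclusive = meets just one of the two criteria; inactive = fails both criteria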;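 note: 0% = median of neutral control wells and 100% = median of positive control wells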
PvdQ inh: P. aeruginosa PvdQ acylase inhibition; purified PvdQ acylase, fluorescence plate reader; inhibition, % at 10 µM; hit rate 0.063% among 340,000; AID 488965; in the data active = inhibition above about 30%, passing the limit was not always enough; inconclusive = no clear call, values can overlap the other calls;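 note: 0% = vehicle neutral wells and 100% = reference inhibitor wells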
rRNA inh HTS: inhibitors of bacterial rRNA selective over humanized ribosomes; hit rate 1.6% among 350,000; E. coli WT GFP vs humanized-ribosome RFP mutants, fluorescence, 24 h; active compounds read low; DMSO median 0, no signal -100; GFP signal change (wild-type ribosome), % (concentration not given with the values); AID 720706;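 active = significant combined selectivity score with lowered wild-type GFP, culture density cut under 30%, mutant RFP and density less affected; inactive = any of these conditions unmet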
An asterisk follows results filed as active; ? = inconclusive; . = no result given.

SMILES	SR-BI DiI-HDL act	dFosB act	XiGFP reactiv	SR-BI HDL uptake	PvdQ inh	rRNA inh HTS
O=C(Nc1cccnc1)c1cc(-c2ccc(Cl)cc2)on1	.	14	0	.	-12	9
C[C@@H]1CN([C@@H](C)CO)C(=O)c2cc(C#Cc3cccc(F)c3)cnc2O[C@@H]1CN(C)CC1CCCC1	.	.	0	.	.	1
Nc1ccc(S(=O)(=O)Nc2nccs2)cc1N=Nc1ccccc1[N+](=O)[O-]	-17	-10	0	17	1	-20*
COc1cc(NC(=O)c2ccccc2)c(OC)cc1Cl	-86	2	.	86*	-14	.
Cc1ccnc(NC(=O)c2cccc(NC(=O)Cc3ccccc3)c2)c1	-43	-8	0	43	-15	-32*
COc1ccc(N(C)S(=O)(=O)c2c(C)[nH]c(=O)[nH]c2=O)c(OC)c1	3	5	.	-3	-7	.
CCc1c(C)nc(SCC(=O)c2ccc(C)c(C)c2)[nH]c1=O	15	-9	.	-15	-6	2
CN(C)S(=O)(=O)c1ccc(C(=O)Nc2ccccc2F)cc1	18	4	.	-18	8	-7
COC(=O)c1c(-c2ccc(SC)cc2)sc2ccc(OC)cc12	-43	-11	0	43	-9	-12
Cc1nnc(SCC(=O)O)s1	13	6	0	-13	-16	21
O=C(Cn1nnc(-c2ccc(Cl)cc2)n1)N1CCN(C(=O)c2ccco2)CC1	-11	-16	0	11	-8	-1
Cc1cc(NC(=O)CN2C(=O)/C(=C/c3cccc(Br)c3)SC2=S)no1	-46	19*	0	46	-17	15
CCOc1cccc(C(=O)Nc2ccc(NC(=O)c3cc4ccccc4o3)c(OC)c2)c1	-72	1	0	72*	3	9
CN(C)/N=C/C=C1\CCC/C(=C\c2ccc(F)c(F)c2)C1=O	-19	-15	0	19	-2	-27*
Cc1ccc(C(=O)Nc2nnc(CC(=O)N/N=C/c3ccc(O)c(O)c3)s2)cc1	-10	13	0	10	-19	2
CCOC(=O)c1cc(C)n(CCc2ccccc2)c1C	-80	-9	.	80*	19	.
O=C(Nc1ccccc1N1CCCC1)C1CCN(S(=O)(=O)c2cccc(C(F)(F)F)c2)CC1	-39	-10	0	39	-17	0
Cc1nc(C(=O)Nc2cc(F)cc(Cl)c2)sc1C1(C)CC(c2ccccc2)=NO1 (configuration not stated)	-80	-10	0	80*	-10	-14
CC(C)C(NC(=O)C1CCC(C(C)(C)C)CC1)C(=O)NCCc1ccc(S(N)(=O)=O)cc1 (configuration not stated)	13	5	0	-13	-18	-2
COc1ccc(/C=C2/SC(=O)N(CCC(=O)Nc3ccc(C)cc3)C2=O)cc1OC	.	.	0	.	.	1
COc1cc2sc(-c3ccc(S(C)(=O)=O)cc3)c(-c3ccc4c(c3)OCO4)c2cc1OC	-83	8	1	83*	-6	4
O=C(COC(=O)C1CCN(S(=O)(=O)c2cccs2)CC1)Nc1ccc(F)c(F)c1F	16	-1	0	-16	-5	-5
CCCO/N=C1/C(=O)N(c2ccccc2)c2ccccc21	-72	-11	0	?	0	-38*
COC(=O)c1ccc(COc2ccc3c(c2)CCC3)o1	21	-8	0	-21	8	-24*
COc1ccc(/C=N/Nc2nc(-c3cccc(S(=O)(=O)N4CCCC4)c3)cs2)c(OC)c1	-83	-15	0	83*	-11	2
SMILES	SR-BI DiI-HDL act	dFosB act	XiGFP reactiv	SR-BI HDL uptake	PvdQ inh	rRNA inh HTS
COCCNC(=O)c1onc(CSc2ccccc2)c1C(=O)O	17	2	0	-17	-13	1
C=C1SC(Nc2c(C)cc(C)cc2C)=NC12CCCCC2	-23	0	0	23	-5	-50*
Cc1ccc(-c2nnc(NCc3nc4ccccc4[nH]3)c3ccccc23)cc1S(=O)(=O)N(C)C	-43	?	0	43	1	0
Cc1cc(C)nc(SCC(=O)Nc2ccc3c(c2)OCO3)n1	12	-6	0	-12	-14	1
Cc1nc2ccc(NC(=O)c3ccc(Cl)c(NC(=O)c4cccs4)c3)cc2s1	-65	-16	.	65	2	.
O=C(Nc1cc(Cl)ccc1Cl)C1CC(=O)N(c2ccccc2)C1 (configuration not stated)	1	20*	0	-1	-13	17
COc1cccc(NC(=O)Nc2nc(-c3ccc(OC)c(OC)c3)cs2)c1	-77	0	0	77*	2	5
Cc1noc(NS(=O)(=O)c2ccc(NC(=O)c3cc(=O)c4ccccc4o3)cc2)c1C	17	3	0	-17	2	5
Cc1ccc(-c2nn3c(C)nnc3s2)cc1NC(=O)c1ccc(-c2ccc(Cl)cc2Cl)o1	-79	-25	.	79*	10	.
O=C(Nc1ccc(C2CCCCC2)cc1)C1CCN(c2ncccn2)CC1	-3	0	.	3	-1	.
O=C(NCc1cccs1)C1CCCN(S(=O)(=O)c2ccc3c(c2)OCO3)C1 (configuration not stated)	?	-14	.	-61	-8	-2
CCOC(=O)C1=NNC(C(=O)c2ccccc2)C1c1ccc(C)cc1 (configuration not stated)	1	-7	0	-1	-12	-26*
C#Cc1ccc([C@H]2C=C(C(=O)N3CCN(Cc4ccc5c(c4)OCO5)CC3)O[C@@H](OCC)[C@@H]2CCCO)cc1	-18	-22	0	18	-16	-14
O=C(/C=C/c1ccccc1Cl)c1ccccc(=O)c1O	-1	-19	.	1	-3	.
C[C@H]1CN([C@@H](C)CO)C(=O)c2cccc(NS(C)(=O)=O)c2O[C@@H]1CN(C)S(=O)(=O)c1ccc(F)cc1	.	.	0	.	.	2
COc1ccc(/C=C2\SC(=S)N(C(C(=O)O)c3ccccc3)C2=O)c(OC)c1 (configuration not stated)	14	-8	0	-14	-3	-47
COc1cccc(CNCCSc2nnnn2C)c1	60*	-3	.	-60	-12	.
Cc1ccc(S(=O)(=O)N2[C@@H](Cc3ccccc3)CO[C@H]2CC(=O)c2cccc3ccccc23)cc1	.	.	0	.	.	15
CN(C)c1nc(N/N=C/c2ccccc2O)nc(Nc2ccc(F)cc2)n1	-37	60*	0	37	-6	-56
CCN(CC)c1ccc(/C=N/NC(=O)c2nnn(-c3nonc3N)c2C(C)C)c(O)c1	-133	-8	1	133*	-8	-6
CCCCNC(=S)Nc1cccc(C(C)=O)c1	5	1	0	-5	-1	.
